# Screening results from PubChem BioAssay.
# Only some compounds are listed: those with a hit (about 3.1% of all), similar ones and a draw of the others.
# KCNQ1 block = blocks the human KCNQ1 potassium channel; B-score at 10 µM; CHO-K1 KCNQ1, FluxOR thallium flux fluorescence; hits give high values; AID 2642; 1.3% of 310,000 active; P51787;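 active means compounds whose thallium flux B-score, printed positive for inhibition, exceeds three library SD while starting fluorescence stays within three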;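 further: channel opened by potassium depolarization with thallium stimulus after 20 min compound exposure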
# Target sequence (P51787 whole entry, looked up): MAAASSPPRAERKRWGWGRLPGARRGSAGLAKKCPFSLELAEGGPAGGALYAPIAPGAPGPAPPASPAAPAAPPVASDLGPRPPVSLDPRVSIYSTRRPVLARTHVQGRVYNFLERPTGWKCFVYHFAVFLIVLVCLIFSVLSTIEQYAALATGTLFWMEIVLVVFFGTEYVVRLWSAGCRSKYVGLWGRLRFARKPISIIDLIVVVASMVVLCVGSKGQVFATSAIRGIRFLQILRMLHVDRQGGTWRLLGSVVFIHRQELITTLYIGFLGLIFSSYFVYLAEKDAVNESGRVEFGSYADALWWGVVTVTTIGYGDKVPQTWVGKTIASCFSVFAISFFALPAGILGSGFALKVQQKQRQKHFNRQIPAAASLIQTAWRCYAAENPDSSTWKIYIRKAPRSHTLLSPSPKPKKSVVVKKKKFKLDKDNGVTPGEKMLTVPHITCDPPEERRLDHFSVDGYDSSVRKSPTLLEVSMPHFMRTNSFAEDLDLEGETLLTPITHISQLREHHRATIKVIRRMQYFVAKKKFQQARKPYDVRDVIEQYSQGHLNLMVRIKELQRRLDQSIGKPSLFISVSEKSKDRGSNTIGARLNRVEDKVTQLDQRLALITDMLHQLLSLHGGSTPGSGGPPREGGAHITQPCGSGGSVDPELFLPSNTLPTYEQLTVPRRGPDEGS
# hERG protect = compounds protecting human hERG from proarrhythmic drug block. CHO-hERG, FluxOR thallium flux, dofetilide IC70 present. activation (rescue from dofetilide block), less the hit threshold, % at 10 µM. 0.51% of 310,000 active. AID 1511;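 active means activation above the mean of controls blocked by dofetilide plus 5 SD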;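 further: thallium influx through hERG after potassium depolarization seen as dye fluorescence rise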
# KCNK3 inh = human KCNK3 channel inhibition, primary screen | CHO-KCNK3 thallium flux, FluxOR fluorescence; hits give low values | B-score at 10 µM | O14649 | 0.84% of 340,000 active;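 active means B-score under library mean minus 4 SD, starting fluorescence ratio at most library mean plus 5 SD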;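 further: more negative B-score means stronger inhibition of thallium flux through KCNK3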
# KCNQ1 pot = potentiates or activates the human KCNQ1 potassium channel; P51787; 0.35% of 310,000 active; CHO-K1 KCNQ1, thallium flux FluxOR fluorescence; hits give high values; B-score at 10 µM; AID 2648;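 active means fluorescence ratio B-score, a plate-corrected score, at least three library SD, with initial intensity B-score within 5 SD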
#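 assay system = CHO-K1 cells stably expressing KCNQ1 | medium = assay buffer, equal DMSO in all wells | timing = 37 °C overnight plating, 90-min dark dye load, 20-min compound pretreatment | measured by = kinetic FluxOR thallium fluorescence, 10-s 1-Hz baseline, 110-s post-stimulus read | measure = fluorescence change relative to baseline, converted to B score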
# KCNK9 inh = human KCNK9 channel inhibition; Q9NPC2; HEK293 KCNK9, FluxOR thallium flux fluorescence; hits give low values; B-score at 10 µM; 1.2% of 310,000 active; AID 488922;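 active means ratio B-score over 3 SD below the library mean, with starting fluorescence within 5 SD of its mean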;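 further: negative B-score means less thallium flux so channel inhibition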
# KCNK9 inh conf = human KCNK9 inhibitor confirmation. 43% of 4,900 active. HEK293 KCNK9 cells, FluxOR thallium flux fluorescence. inhibition, % at 10 µM. shares compounds with KCNK9 inh;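 active means thallium signal inhibited by more than 5 SD of the compound-free buffer control wells, on both duplicate plates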;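 further: 0% = assay buffer control wells without compound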
# Kir2-1 spec = mouse Kir2.1 off-target activity of KCNK9 modulators; shares compounds with KCNK9 inh; Kir2.1 cells, FluxOR thallium flux fluorescence; inhibition, % at 10 µM; 4% of 4,900 active;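 active means thallium signal drop more than 5 SD beyond the mean of the no-compound control wells, seen in both duplicate plates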;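 further: signal is fluorescence rise after thallium addition divided by baseline fluorescence; plate controls were assay buffer only for no effect and full block by chlorpromazine control for full effect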
# KCNK9 uninduced = second check of KCNK9 modulator effects in non-induced HEK293 cells | shares compounds with KCNK9 inh | FluxOR thallium flux | inhibition, % at 10 µM | 40% of 4,900 active;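 active means thallium signal drop beyond 5 SD of the untreated control mean, on both duplicate plates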;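 further: plate controls were buffer only IC0 wells for no effect and SID17386958 at its maximal inhibitory level for full effect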
# * = called active by the depositor; i = inactive; · = not tested or not shown.
SMILES,KCNQ1 block,hERG protect,KCNK3 inh,KCNQ1 pot,KCNK9 inh,KCNK9 inh conf,Kir2-1 spec,KCNK9 uninduced
Cc1sc2nc(SCc3ccc(C(=O)O)cc3)n(Cc3ccco3)c(=O)c2c1C,i,-16,i,i,i,i,i,i
C[n+]1ccn(CC(=O)c2cccs2)c1,i,-6,i,i,i,·,·,·
COc1ccc(CNC(=O)CSCc2cnn(-c3ccccc3)c2-n2cccc2)cc1,i,-16,i,i,i,i,i,i
Cn1nnnc1SCC(=O)N1c2ccccc2Sc2ccccc21,i,-3,i,i,i,·,·,·
O=C(CN1CCN(c2ccccc2)CC1)N1N=CCC1c1ccccc1 (centres undefined),i,-9,i,i,i,·,·,·
C/C(=N/N1CCN(Cc2cccc3ccccc23)CC1)c1ccco1,i,-13,i,i,i,i,i,i
Cc1ccc(CCCNC(=O)C2CCC(=O)N(Cc3cccc(F)c3)C2)cc1 (centres undefined),i,-8,i,i,i,·,·,·
CCCCCCC(=O)NNC(=O)c1c(O)c2ccccc2n(CC)c1=O,i,-7,i,i,i,·,·,·
CN(C(=O)c1cccc(C#CC(C)(C)O)c1)C1CCCN(Cc2ccccc2F)C1 (centres undefined),i,-10,i,i,i,·,·,·
CN(C)S(=O)(=O)c1ccc(N2CCCC2)c(C(=O)Nc2ccccc2Br)c1,i,-11,i,i,i,i,i,i
CCC(C)(C)n1nnnc1C(c1cccc(C#N)c1)N1CCN(c2cccc(C)c2C)CC1 (centres undefined),i,-7,-9.5*,i,-17*,74%*,i,38%*
CSc1ccc(C(=O)C2CCCN(Cc3cccn3-c3cccnc3)C2)cc1 (centres undefined),i,-1,i,i,i,i,i,i
COc1ccc(C)cc1NC(=O)C(OC(=O)c1cnccn1)c1ccccc1 (centres undefined),i,-16,i,i,i,·,·,·
COc1ccc(OC)c(-c2csc(NC(=O)CN3C(=O)NC4(CCCC4)C3=O)n2)c1,i,-6,i,i,i,·,·,·
O=C(c1ccc(Cl)cc1)C1CCCN(Cc2cccn2-c2cccnc2)C1 (centres undefined),i,-8,i,i,i,·,·,·
CC(C)C(NC(=O)Cc1ccccc1)C(=O)N1CCN(c2cccc(Cl)c2)CC1 (centres undefined),·,·,i,·,·,·,·,·
COc1ccc(NC(=O)CSc2nnc(C3CCCCC3)n2-c2ccccc2)cc1,i,-12,i,i,i,i,i,i
Cn1c(C(N)=O)cnc1Sc1ncc(C(F)(F)F)cc1Cl,i,-5,i,i,i,·,·,·
O=C1CCN(Cc2ccccc2)C(=S)N1,·,·,i,·,·,·,·,·
CCOC(=O)C1=C(C)OC(N)=C(C#N)C1c1cccs1 (centres undefined),i,-6,i,i,i,·,·,·
Cc1ccc(Cn2c(C3CCCN3c3nc(-c4cc(Cl)c(N)c(Cl)c4)cs3)nc3cc(C(=O)NCCCO)ccc32)cc1 (centres undefined),i,-4,i,i,i,·,·,·
COc1ccc(N=C(c2ccccc2)c2c(C)[nH]n(-c3ccccc3)c2=O)c(OC)c1,6*,-16,i,i,i,i,i,32%*
Fc1ccc(-c2nc3cnccn3c2NC2CCCC2)cc1,i,-15,i,i,i,·,·,·
COC(=O)/C=C/c1ccccc1S(=O)(=O)N(Cc1ccccc1)Cc1ccco1,i,-9,i,i,-8.5*,30%*,i,38%*
CCN1CCN(CCNC(=O)CCc2c(C)c3c(C)nn(-c4ccccc4)c3n(C)c2=O)CC1,i,-7,i,i,i,·,·,·
O=S(=O)(Cc1ccccc1)Nc1ccc(S(=O)(=O)NCC2CCCO2)cc1 (centres undefined),i,-2,i,i,i,·,·,·
COc1ccc(S(=O)(=O)Nc2ccccc2)cc1,i,-7,i,i,i,·,·,·
